The target of one data set is T1, KIF15-N700 (Homo sapiens, UniProt Q9NS87).
T1 sequence (Q9NS87 1-700 limits assumed): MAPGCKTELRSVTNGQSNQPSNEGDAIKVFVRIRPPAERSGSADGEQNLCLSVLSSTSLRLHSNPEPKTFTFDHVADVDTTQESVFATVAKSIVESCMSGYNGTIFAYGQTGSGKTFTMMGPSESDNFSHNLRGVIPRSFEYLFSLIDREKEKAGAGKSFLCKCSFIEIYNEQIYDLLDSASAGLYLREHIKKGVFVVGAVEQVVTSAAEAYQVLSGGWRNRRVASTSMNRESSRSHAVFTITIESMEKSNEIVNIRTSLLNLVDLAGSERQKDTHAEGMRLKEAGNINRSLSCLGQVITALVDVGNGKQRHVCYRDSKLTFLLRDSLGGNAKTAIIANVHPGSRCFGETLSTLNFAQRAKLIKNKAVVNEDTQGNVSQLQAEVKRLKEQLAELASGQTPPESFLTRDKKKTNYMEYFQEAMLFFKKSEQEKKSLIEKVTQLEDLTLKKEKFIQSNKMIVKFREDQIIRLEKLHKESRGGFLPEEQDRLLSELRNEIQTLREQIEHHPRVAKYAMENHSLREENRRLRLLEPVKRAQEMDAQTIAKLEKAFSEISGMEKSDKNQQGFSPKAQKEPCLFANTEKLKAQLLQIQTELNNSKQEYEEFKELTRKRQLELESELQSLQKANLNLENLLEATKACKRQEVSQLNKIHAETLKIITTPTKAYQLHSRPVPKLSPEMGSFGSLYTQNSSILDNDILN
As to the kind of experiment: Microtubule binding to coverslip via KIF15 in gliding assay. Conditions: 1 min postdrug addition; 24 µM Munesib-1 or 100 µM Fift-IN. The essentials: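 During KIF15-N700 gliding assays, microtubules bound to the coverslip were counted immediately before adding drug and after 1 min of incubation. Test compound was 24 µM or 100 µM; DMSO served as control. Results are expressed as the percentage of microtubules remaining bound.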

The test system of the next data set is HeLa cells. As to the kind of experiment: Preanaphase spindle monopolarity, parental HeLa cells. Format: cell-based.
Data set [1] deals with HeLa-derived KIRC-2 cells. As to the kind of experiment: Preanaphase spindle monopolarity, HeLa-derived KIRC-2 cells. It is filed as cell-based. Conditions: same concentrations as in KIRC-1 cells.
The nature of data set [2]: Precipitation observed in culture media. It is filed as physicochemical.

The record followed here is publication PMC9727797 (Molecular Biology of the Cell, 2022).

Molecules are shown by their SMILES.

Consider `COC(=O)c1ccc2c(c1)N(C)S(=O)(=O)c1cnc(SC)nc1-2` [Munesib-1, Methyl 6-methyl-2-(methylthio)-6H-benzo[c]pyrimido[4,5-e][1,2]thiazine-8-carboxylate 5,5-dioxide], for which the “microtubules remaining bound to the coverslip via KIF15” value at KIF15-N700 was “little effect on binding”. In the data set on HeLa cells, the “effect on spindle assembly in parental line” value is recorded as “little effect on the parental HeLa line”. Further, in data set [1], the “effect on monopolarity index” value is recorded as “failed to substantially increase the monopolarity index”. Further, the solubility observation result in data set [2] is given as “often precipitated in culture media”.
